# Measurements collected from several papers.
# Compare with care: the assays were run in different laboratories.
# Target: Dual specificity mitogen-activated protein kinase kinase 2 (MAP2K2, Homo sapiens, UniProt P36507)
Compound,test,conditions,quantity,result
COc1cc(Cl)c(C(=O)N[C@@H](CN[C@H]2CC[C@@H](N)CC2)Cc2ccc(C#N)cc2)cc1-c1ccc(CN[C@H](C)c2ccc(C)cc2)o1,"enzyme activity, inhibitor",1 µM,remaining activity,115%
COc1cc2ncnc(Nc3ccc(Oc4ccccc4)c(C)c3C)c2cc1OC,"enzyme activity, inhibitor",1 µM,inhibition,-7%
Cn1cc(Cl)c2c(Oc3c(F)cc(Nc4cc(Cl)nc(N)n4)cc3F)ccnc21,"cell-free assay, competition with immobilised ligand",0.1 µM,remaining binding,100%
O=C(Nc1cnn(-c2csc(C(=O)NC3COC3)c2)c1)Nc1c(F)cccc1Cl,"enzyme activity, inhibitor",5 µM,remaining activity,90.6%
CC(C)(O)[C@H]1CC[C@H](Nc2ccc3ncc(-c4cccc(C(F)(F)F)c4)n3n2)CC1,"enzyme activity, inhibitor",1 µM,remaining activity,101%
N#CC(=C(N)Sc1ccc(N)cc1)c1ccccc1C(F)(F)F,cell-free assay,0.5 µM,remaining signal,94.5%
CN1CCC2(CC1)NC(=O)c1c(c3ccc(Cl)c(Cl)c3n1C)C2C#N (racemic),"thermal stability, DSF",10 µM,ΔTm,-0.3 °C
Cc1ccc(C(=O)Nc2ccc(CN3CCN(C)CC3)c(C(F)(F)F)c2)cc1C#Cc1cnc2cccnn12,"enzyme activity, inhibitor",23.5 nM,remaining activity,97%
Nc1c(C(=O)NCc2ccc(C(=O)NCCCC3CCCCC3)cc2)cnn1-c1ccccc1,"cell-free assay, competition with immobilised ligand",0.1 µM,remaining binding,100%
Oc1cccc(-c2nc(N3CCOCC3)c3oc4ncccc4c3n2)c1,"enzyme activity, inhibitor",10 µM,remaining activity,115%
FC(F)(F)Oc1cccc(-c2cnc3ccc(-c4ccncc4)nn23)c1,"enzyme activity, inhibitor, radiometric",5 µM,activity vs control,94%
CN1CC(Oc2cnc(C#N)cc2-c2ccn3nc(NC(=O)C4CC4)cc3c2)C1,"enzyme activity, inhibitor",1 µM,inhibition,14%
Cc1ccc(NC(=O)c2ccc(CN3CCN(C)CC3)cc2)cc1Nc1nc(-c2cccnc2)cs1,cell-free assay,0.5 µM,remaining signal,114%
CN([C@@H]1CCc2c(CC(=O)O)c3cc(S(C)(=O)=O)ccc3n2C1)S(=O)(=O)c1ccc(F)cc1,"cell-free assay, competition with immobilised ligand",1 µM,remaining binding,95%
COc1cc(-c2cc(-c3ccc(N4CCNCC4)cc3)cnc2C)cc(OC)c1OC,"enzyme activity, inhibitor",0.1 µM,inhibition,4%
COc1cc(Nc2cnc(C#N)c(O[C@H](C)CN(C)C)n2)ncc1-c1cnn(C)c1,"enzyme activity, inhibitor, radiometric",1 µM,remaining activity,76%
CS(=O)(=O)Nc1cccc(-c2csc(NC(=O)CSc3nc4nccnc4c(=O)n3CCc3ccccc3)n2)c1,"enzyme activity, inhibitor",10 µM,inhibition,-1%
CCN1CCC2(CC1)NC(=O)c1c(c3ccc(Cl)c(Cl)c3n1C)C2C#N (racemic),"thermal stability, DSF",10 µM,ΔTm,-0.1 °C
Cc1sc(C(=O)NC2COC2)cc1-n1cc(NC(=O)Nc2c(F)cccc2Cl)cn1,"enzyme activity, inhibitor",10 µM,remaining activity,99.5%
CCc1ccccc1C(=O)Nc1n[nH]c2c(C)c(F)c(C3C(C#N)=C(C)N(C)C(C)=C3C#N)cc12,"cell-free assay, competition with immobilised ligand",1 µM,remaining binding,100%
C#Cc1cccc(Nc2ncnc3cc(OCCOC)c(OCCOC)cc23)c1,cell-free assay,0.5 µM,remaining signal,105%
Cn1c2c(c3ccc(Cl)c(Cl)c31)C(C#N)C(C)(C)NC2=O (stereo not shown),"thermal stability, DSF",10 µM,ΔTm,-0.5 °C
CN(C)C(=O)Cn1cc(-c2nc([C@@](C)(c3ccc(-c4cnc(N)nc4)cc3)C3CC3)no2)cn1,"cell-free assay, competition with immobilised ligand",1 µM,remaining binding,86%
COc1cc(/C=C/C(=O)CC(=O)/C=C/c2ccc(O)c(OC)c2)ccc1O,"enzyme activity, inhibitor",1 µM,activity vs control,91%
N#Cc1ccc(Nc2ccc3[nH]c(=O)[nH]c3c2)c(Cl)c1,"cell-free assay, competition with immobilised ligand",1 µM,remaining binding,93%
Cn1c2c(Cl)c(Cl)ccc2c2cc[nH]c(=O)c21,"thermal stability, DSF",10 µM,ΔTm,-0.5 °C
CC(C)(C)c1nc(-c2cccc(NS(=O)(=O)c3c(F)cccc3F)c2F)c(-c2ccnc(N)n2)s1,"enzyme activity, inhibitor, radiometric",1 µM,remaining activity,91%
CNC(=O)c1ccc(Nc2ncc(C(F)(F)F)c(NCc3nccnc3N(C)S(C)(=O)=O)n2)cc1,"cell-free assay, competition with immobilised ligand",0.1 µM,remaining binding,100%
Cn1c2c(c3ccc(Cl)c(Cl)c31)C(C#N)C1(CCNCC1)NC2=O (racemic),"thermal stability, DSF",10 µM,ΔTm,-0.4 °C
CN(C(=O)c1ccccc1)c1cc(N(C)c2ccc3c(c2)CCc2ccc(C(=O)NCCN4CCOCC4)cc2C3=O)ccc1F,"cell-free assay, competition with immobilised ligand",1 µM,remaining binding,100%
Cn1c2c(c3ccc(Cl)c(Cl)c31)C(C#N)C1(CCOCC1)NC2=O (stereo not shown),"thermal stability, DSF",10 µM,ΔTm,-0.4 °C
